Assay outcomes (PubChem)
Only some compounds are listed: those with a hit (about 3.7% of all), similar ones and a draw of the others.
KCNK9 block = inhibitors of human KCNK9 two-pore domain potassium channel; HEK293 KCNK9, FluxOR thallium flux fluorescence; hits give low values; B-score at 10 µM; actives 1.2% (n = 310,000);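 active means ratio B-score over 3 SD below the library mean, with starting fluorescence within 5 SD of its mean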;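 further: negative B-score means less thallium flux so channel inhibition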
KCNK3 block = human KCNK3 channel inhibition, primary screen; O14649; CHO-KCNK3 thallium flux, FluxOR fluorescence; hits give low values; B-score at 10 µM; actives 0.84% (n = 340,000);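 active means B-score under library mean minus 4 SD, starting fluorescence ratio at most library mean plus 5 SD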;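 further: more negative B-score means stronger inhibition of thallium flux through KCNK3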
hERG rescue = hERG (human) protection from proarrhythmic block; actives 0.51% (n = 310,000); activation (rescue from dofetilide block), less the hit threshold, % at 10 µM; Q12809; CHO-hERG, FluxOR thallium flux, dofetilide IC70 present;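 active means activation above the mean of controls blocked by dofetilide plus 5 SD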;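 further: thallium influx through hERG after potassium depolarization seen as dye fluorescence rise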
KCNQ1 inh = inhibitors of human KCNQ1 potassium channel; AID 2642; P51787; B-score at 10 µM; CHO-K1 KCNQ1, FluxOR thallium flux fluorescence; hits give high values; actives 1.3% (n = 310,000);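 active means compounds whose thallium flux B-score, printed positive for inhibition, exceeds three library SD while starting fluorescence stays within three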;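 further: channel opened by potassium depolarization with thallium stimulus after 20 min compound exposure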
Kir21 inh = blocks the mouse Kir2.1 inward-rectifier potassium channel. P35561. AID 1672. HEK293-Kir2.1, FluxOR thallium flux fluorescence; hits give low values. B-score at 10 µM. actives 0.85% (n = 310,000);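 active means fluorescence ratio B-score at or below minus 3 SD of library scores, with starting-brightness B-score within 2 SD, cut at about -4.2 in these data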;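 further: channel flux triggered by added potassium and thallium sulfate stimulus; B-score of peak minus minimum fluorescence over baseline after thallium stimulus; more negative B-score means stronger Kir2.1 block with less thallium influx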
KCNQ1 pot = potentiators or activators of human KCNQ1 potassium channel; P51787; CHO-K1 KCNQ1, thallium flux FluxOR fluorescence; hits give high values; B-score at 10 µM; actives 0.35% (n = 310,000);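 active means fluorescence ratio B-score, a plate-corrected score, at least three library SD, with initial intensity B-score within 5 SD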
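Assay system: stable KCNQ1 CHO-K1 line; medium: assay buffer, equal DMSO in all wells; timing: 90 min dye loading and 20 min compound exposure, both at room temperature; technique: kinetic FluxOR thallium fluorescence, 10-s 1-Hz baseline, 110-s post-stimulus read; read-out basis: B score of baseline-normalized fluorescence ratio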
* = called active by the depositor; i = inactive; nt = no result given.

SMILES	KCNK9 block	KCNK3 block	hERG rescue	KCNQ1 inh	Kir21 inh	KCNQ1 pot
COc1ccc(CN2[C@@H](CC(=O)O)c3ccccc3S2(=O)=O)cc1	i	i	6.7*	i	0.04	i
Clc1cccc(C2Nc3cccc4cccc(c34)N2)c1Cl	i	i	-12	10*	-0.52	i
NC(=O)c1cc(C(=O)c2ccccc2Cl)c[nH]1	i	i	-5	i	-0.02	i
O=C(COC(=O)c1cccnc1Cl)NCc1ccc2c(c1)OCO2	i	i	-11	i	-0.37	i
Cc1cc(C)n(-c2nnc(C)n2/N=C/c2ccccc2F)n1	i	i	-6	i	-0.62	i
CCn1c(O)c(N=NC(=S)NCC2CCCO2)c2ccccc21 (configuration not stated)	i	i	6.3*	i	0.16	i
CCOc1ccccc1N1CCN(C(=O)c2cc(S(=O)(=O)N(C)C)ccc2N2CCCC2)CC1	nt	i	nt	nt	nt	nt
COC(=O)c1ccccc1NC(=O)Cn1cnc2c(cnn2-c2ccccc2)c1=O	i	i	4.8*	i	-0.3	i
CN(C)S(=O)(=O)c1cc([N+](=O)[O-])ccc1N1CCCCCC1	i	i	-2	i	-4.6*	i
Cn1c(NCc2ccc(Cl)cc2)nc2ccccc21	i	i	-9	i	-9.6*	i
COc1ccc(C(=O)NC(=S)Nc2nc(C)cc(C)n2)cc1Br	i	i	-4	i	-2.2	i
C#CCNC(=O)C1=C[C@@H](c2ccc(C(F)(F)F)cc2)[C@H](CCCO)[C@@H](OCC)O1	i	i	-12	i	1.3	i
O=C(CCl)c1ccc2c(c1)CCN2C(=O)C1CC1	i	nt	-6	i	-5.7*	i
CCOc1ncccc1C(=O)Nc1cc2c(cc1Br)OCCO2	nt	i	nt	nt	nt	nt
C=C/C(C)=C/CC1C(=C)CCC2C(C)(C(=O)O)CCCC12C (configuration not stated)	i	i	-9	i	2.4	i
COc1cc(CNCCc2ccccc2)ccc1OCc1ccc(Cl)nc1	i	i	-11	i	-6.4*	i
Cc1cc([N+](=O)[O-])ccc1-c1ccc(C2Nc3ccccc3C(=O)N2O)o1 (configuration not stated)	i	i	2	i	-1.4	13*
O=C(c1cccc(S(=O)(=O)N2CCCc3ccccc32)c1)N1CCN(c2ccccc2)CC1	nt	-9.5*	nt	nt	nt	nt
Cc1cc(OCc2cccc(S(=O)(=O)N3CCOCC3)c2)ccc1Cl	nt	-9.6*	nt	nt	nt	nt
CC(=O)N1c2ccccc2C2CCCC[C@H]21 (some centres not stated)	nt	i	nt	nt	nt	nt
CCN(CC)C(=O)C(=O)N/N=C/c1ccc(C(=O)O)cc1	i	i	-8	i	-0.02	i
CCc1ccc(OCC(=O)N/N=C/c2cc([N+](=O)[O-])ccc2N2CCCCCC2)cc1	-6.7*	i	-9	i	1.7	i
Cc1nn(CCCC(=O)NCc2ccc(F)cc2)c(=O)c2nccn12	i	i	-4	i	-0.73	i
COc1ccc(C(=O)c2sc(Nc3ccccc3)c(C(=O)Nc3ccc(OC)c(OC)c3)c2N)cc1	i	i	-16	7*	-0.02	i
CCOC(=O)C1CCN(C(=O)c2ccc(OCC(=O)Nc3cccc(C(F)(F)F)c3)c(OC)c2)CC1	i	i	-25	i	0.26	i
SMILES	KCNK9 block	KCNK3 block	hERG rescue	KCNQ1 inh	Kir21 inh	KCNQ1 pot
Oc1ccccc1-c1nnc(COc2ccc(Cl)cc2Cl)o1	i	i	-6	i	-0.95	i
COC(=O)C1=C(C(=O)OC)[C@@H]2N(Cc3ccccc3)c3ccccc3[C@@]23C[C@@H](C(=O)OC)N(C(=O)c2cc(C)oc2C)C3=N1	i	i	0	i	0.58	i
O=[N+]([O-])c1ccc(N2N=C(c3ccccc3)CC2c2ccccc2O)cc1 (configuration not stated)	i	i	-7	i	0.09	i
COc1cccc(C(=O)/C(C#N)=N/Nc2cccc(-c3ccnc(C)n3)c2)c1	i	i	-6	i	2.2	i
Cc1cc(N2CCCCC2)nc(NCc2ccccc2)n1	i	i	-8	i	-6.7*	i
CCC(=NCCc1c(C)[nH]c2ccc(OC(F)(F)F)cc12)C1=C(O)CC(c2ccccc2)CC1=O (configuration not stated)	i	i	-15	i	2.5	i
